Reference: ChEMBL document CHEMBL4808167, “Design, Synthesis, and Evaluation of Small Molecule Gαq/11 Protein Inhibitors for the Treatment of Uveal Melanoma” (J Med Chem, 2021)

Tests used:
[1] = molecular target: GNAQ/GNA11 (Homo sapiens) (UniProt P50148+P29992); test: Inhibition of Galphaq/11 (unknown origin) expressed in CHO cells coexpressing M1 receptor assessed as reduction in carbachol-induced IP1 accumulation at 10 uM preincubated for 1 hr followed by carbachol stimulation and measured after 1 hr by HTRF assay relative to control; type: cell-based; conditions: time 2.0 hrs
[2] = Antiproliferative activity against human 92.1 cells assessed as inhibition of cell growth after 72 hrs by CCK8 assay; type: functional, cell-based; conditions: Homo sapiens, 921, 72 h
In short: (§1)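 92.1 or MP41 cells in RPMI-1640 with 10% FBS were seeded at 3 × 10³ cells/well. Exposed to serial concentrations for 72 h at 37 °C, 5% CO₂. CCK-8 added for 1−4 h, absorbance read at 450 nm. IC₅₀ from concentration−response curve fit, mean ± SD.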

[3] = Antiproliferative activity against human MP41 cells assessed as inhibition of cell growth after 72 hrs by CCK8 assay; type: functional, cell-based; conditions: MP41, 72 h; in short: as §1

Row | Structure (SMILES) | inhibition [1] | IC50 [2] | IC50 [3]
1 | CC(C)[C@@H]1c2nc(-c3ccccc3)cn2CCN1C(=O)[C@@H](N)CCCCN | 11.7% | > 100 µM | > 100 µM
2 | N[C@@H](Cc1c[nH]c2ccccc12)C(=O)N1CCn2cc(-c3ccccc3)nc2[C@@H]1CC1CCCCC1 | 7.4% | 20.6 µM | 15.6 µM
3 | CC(C)[C@@H]1c2nc(-c3ccccc3)cn2CCN1C(=O)[C@@H](N)CS | 48.4% | 62.7 µM | > 100 µM
4 | NC(=O)CC[C@H](N)C(=O)N1CCn2cc(-c3ccccc3)nc2[C@@H]1CC1CCCCC1 | 18.5% | 87.2 µM | > 100 µM
5 | CCN(CC)[C@@H](CS)C(=O)N1CCn2cc(-c3ccccc3)nc2[C@@H]1CC1CCCCC1 | 24.2% | > 100 µM | > 100 µM
6 | N[C@@H](CS)C(=O)N1CCn2cc(-c3ccccc3)nc2[C@H]1Cc1ccccc1 | 19.5% | 25.8 µM | 20 µM
7 | CC(C)C[C@H]1c2nc(-c3ccccc3)cn2CCN1C(=O)[C@@H](N)CS | 25.3% | 35.2 µM | 91.9 µM
8 | N=C(N)NCCC[C@H](N)C(=O)N1CCn2cc(-c3ccccc3)nc2[C@@H]1CC1CCCCC1 | 6.2% | > 100 µM | > 100 µM
9 | N[C@@H](CO)C(=O)N1CCn2cc(-c3ccccc3)nc2[C@@H]1CC1CCCCC1 | 29.3% | 78.4 µM | > 100 µM
10 | CN[C@@H](CS)C(=O)N1CCn2cc(-c3ccccc3)nc2[C@@H]1C(C)C | 11.5% | 45 µM | > 100 µM
11 | CC(C)C[C@@H]1c2nc(-c3ccccc3)cn2CCN1C(=O)[C@@H](N)Cc1ccc(O)cc1 | 3.7% | > 100 µM | > 100 µM
12 | CN[C@@H](CS)C(=O)N1CCn2cc(-c3ccccc3)nc2[C@H]1CC(C)C | 13.2% | > 100 µM | 59.3 µM
13 | CN(C)[C@@H](CS)C(=O)N1CCn2cc(-c3ccccc3)nc2[C@@H]1CC1CCCCC1 | 11.9% | > 100 µM | > 100 µM
14 | O=C([C@@H]1CCCN1)N1CCn2cc(-c3ccccc3)nc2[C@@H]1CC1CCCCC1 | 14.2% | 27.4 µM | 63.4 µM
15 | CC[C@H](C)C(=O)N1CCn2cc(-c3ccccc3)nc2[C@@H]1C(C)C | 12.9% | > 100 µM | > 100 µM
16 | NCC(=O)N1CCn2cc(-c3ccccc3)nc2[C@@H]1CC1CCCCC1 | 21.9% | 19.3 µM | > 100 µM
17 | CN[C@@H](CS)C(=O)N1CCn2cc(-c3ccccc3)nc2[C@H]1C(C)C | 30.5% | > 100 µM | > 100 µM
18 | CC(C)C(=O)N1CCn2cc(-c3ccccc3)nc2[C@H]1C(C)C | 14.4% | > 100 µM | > 100 µM
19 | NCCCC[C@H](N)C(=O)N1CCn2cc(-c3ccccc3)nc2[C@@H]1CC1CCCCC1 | 36.8% | > 100 µM | > 100 µM
20 | CC(C)C(=O)N1CCn2cc(-c3ccccc3)nc2[C@@H]1CC1CCCCC1 | 44.2% | 42.3 µM | > 100 µM
21 | N[C@@H](CC(=O)O)C(=O)N1CCn2cc(-c3ccccc3)nc2[C@@H]1CC1CCCCC1 | 10.2% | > 100 µM | > 100 µM
22 | CC(C)[C@H](N)C(=O)N1CCn2cc(-c3ccccc3)nc2[C@@H]1CC1CCCCC1 | 21.7% | 40.3 µM | 83 µM
23 | CC[C@@H](C)[C@H](N)C(=O)N1CCn2cc(-c3ccccc3)nc2[C@H]1CC(C)C | 6.5% | > 100 µM | > 100 µM
24 | CC(C)[C@H]1c2nc(-c3ccccc3)cn2CCN1C(=O)[C@@H](N)Cc1ccc(O)cc1 | 6.6% | > 100 µM | > 100 µM
25 | N[C@@H](CCC(=O)O)C(=O)N1CCn2cc(-c3ccccc3)nc2[C@@H]1CC1CCCCC1 | 16.2% | > 100 µM | > 100 µM
26 | O=C(CCS)N1CCn2cc(-c3ccccc3)nc2[C@@H]1CC1CCCCC1 | 19.8% | 29.1 µM | > 100 µM
27 | CC[C@@H](C)[C@H](N)C(=O)N1CCn2cc(-c3ccccc3)nc2[C@@H]1C(C)C | 1.8% | > 100 µM | > 100 µM

Row | Structure (SMILES) | inhibition [1] | IC50 [2] | IC50 [3]
28 | N[C@@H](Cc1c[nH]cn1)C(=O)N1CCn2cc(-c3ccccc3)nc2[C@@H]1CC1CCCCC1 | 24.7% | 91.9 µM | > 100 µM
29 | N[C@@H](CS)C(=O)N1CCn2cc(-c3ccccc3)nc2[C@@H]1Cc1ccccc1 | 22.9% | 45.2 µM | 19.8 µM
30 | C[C@@H](CS)C(=O)N1CCn2cc(-c3ccccc3)nc2[C@@H]1CC1CCCCC1 | 25.6% | 33.1 µM | > 100 µM
31 | CC(C)[C@@H]1c2nc(-c3ccccc3)cn2CCN1C(=O)[C@@H](N)Cc1ccc(O)cc1 | 18% | > 100 µM | 97.6 µM
32 | CC(C)C(=O)N1CCn2cc(-c3ccccc3)nc2[C@@H]1C(C)C | 9.9% | > 100 µM | > 100 µM
33 | CC(C)C[C@@H]1c2nc(-c3ccccc3)cn2CCN1C(=O)[C@@H](N)CCCCN | 1.3% | > 100 µM | > 100 µM
34 | CC(C)C[C@@H]1c2nc(-c3ccccc3)cn2CCN1C(=O)[C@@H](N)CS | 50.4% | 64.1 µM | 47.7 µM
35 | C[C@@H](O)[C@H](N)C(=O)N1CCn2cc(-c3ccccc3)nc2[C@@H]1CC1CCCCC1 | 10.7% | > 100 µM | > 100 µM
36 | CC[C@H](C)C(=O)N1CCn2cc(-c3ccccc3)nc2[C@H]1CC(C)C | 1.1% | 84.4 µM | 85.8 µM
37 | CC[C@H](C)C(=O)N1CCn2cc(-c3ccccc3)nc2[C@H]1C(C)C | 11.8% | > 100 µM | > 100 µM
38 | CC(C)C[C@@H]1c2nc(-c3ccccc3)cn2CCN1C(=O)[C@@H](N)CO | 4% | > 100 µM | > 100 µM
39 | CC(C)[C@H]1c2nc(-c3ccccc3)cn2CCN1C(=O)[C@@H](N)CCCCN | 5.3% | > 100 µM | > 100 µM
40 | C[C@H](N)C(=O)N1CCn2cc(-c3ccccc3)nc2[C@@H]1CC1CCCCC1 | 17.1% | 35.5 µM | 95.9 µM
41 | C[C@H](O)C(=O)N1CCn2cc(-c3ccccc3)nc2[C@@H]1CC1CCCCC1 | 22.5% | > 100 µM | 56.3 µM
42 | C[C@@H]1c2nc(-c3ccccc3)cn2CCN1C(=O)[C@@H](N)CS | 6% | > 100 µM | > 100 µM
43 | CN[C@@H](CS)C(=O)N1CCn2cc(-c3ccccc3)nc2[C@@H]1CC1CCCCC1 | 30% | 24 µM | 27.8 µM
44 | CC(C)[C@H]1c2nc(-c3ccccc3)cn2CCN1C(=O)[C@@H](N)CO | 2.8% | > 100 µM | > 100 µM
45 | CC(C)C[C@@H]1c2nc(-c3ccccc3)cn2CCN1C(=O)C(C)C | 2.6% | > 100 µM | > 100 µM
46 | N[C@@H](Cc1ccccc1)C(=O)N1CCn2cc(-c3ccccc3)nc2[C@@H]1CC1CCCCC1 | 21.2% | 30.1 µM | 25.5 µM
47 | CC[C@@H](C)[C@H](N)C(=O)N1CCn2cc(-c3ccccc3)nc2[C@H]1C(C)C | 0.96% | > 100 µM | 97.2 µM
48 | CSCC[C@H](N)C(=O)N1CCn2cc(-c3ccccc3)nc2[C@@H]1CC1CCCCC1 | 12.4% | 42 µM | > 100 µM
49 | C[C@H]1c2nc(-c3ccccc3)cn2CCN1C(=O)[C@@H](N)CS | 24.4% | > 100 µM | > 100 µM
50 | CC[C@H](C)C(=O)N1CCn2cc(-c3ccccc3)nc2[C@@H]1CC1CCCCC1 | 47.1% | 27.4 µM | 79 µM
51 | CC(C)[C@@H]1c2nc(-c3ccccc3)cn2CCN1C(=O)[C@@H](N)CO | 9.5% | > 100 µM | > 100 µM
52 | CC(C)[C@H]1c2nc(-c3ccccc3)cn2CCN1C(=O)[C@@H](N)CS | 33.9% | 65.7 µM | > 100 µM
53 | NC(=O)C[C@H](N)C(=O)N1CCn2cc(-c3ccccc3)nc2[C@@H]1CC1CCCCC1 | 19.8% | > 100 µM | > 100 µM
54 | CC(C)C[C@H](N)C(=O)N1CCn2cc(-c3ccccc3)nc2[C@@H]1CC1CCCCC1 | 15.9% | 55.4 µM | 33.5 µM
